# Results pooled from the literature.
# Lines come from different studies, so protocols differ.
Structure (SMILES),tested on,test,conditions,quantity,result
COc1ccc(Sc2ccc(OC)c(OC)c2OC)cc1,,"tubulin polymerisation, inhibitor, absorbance",pH 6.6,IC50,16 µM
Cc1cc(Nc2ncc(Cl)c(Nc3ccccc3S(=O)(=O)C(C)C)n2)c(OC(C)C)cc1C1CCNCC1,KARPAS-299,"cell growth or viability, MTT","5 µg/mL, 72 h",inhibition,97.7%
COc1ccc(Sc2ccc(C)cc2)c(OC)c1OC,,"tubulin polymerisation, inhibitor, absorbance",pH 6.6,IC50,> 40 µM
C[C@@H](Oc1cc(-c2cnn(C3CCNCC3)c2)cnc1N)c1c(Cl)ccc(F)c1Cl,KARPAS-299,"cell growth or viability, MTT","0.2 µg/mL, 72 h",inhibition,75.5%
Cc1cc(C)cc(COc2cc3c(cc2OCc2cc(C)cc(C)c2)[C@H]2C[C@](O)(Cc4cn(CCc5ccc(N)cc5)nn4)C[C@H](C)N2CC3)c1,ASPC1,"cell growth or viability, MTT",,IC50,0.568 µM
COc1ccc([S+]([O-])c2ccccc2)c(OC)c1OC (stereo not shown),,"tubulin polymerisation, inhibitor, absorbance",pH 6.6,IC50,> 40 µM
Cc1cc(C)cc(COc2cc3c(cc2OCc2cc(C)cc(C)c2)C2CC(O)(Cc4cn(CCCCCCNc5cccc6c5C(=O)N(C5CCC(=O)NC5=O)C6=O)nn4)CC(C)N2CC3)c1 (stereo not shown),ASPC1,"cell growth or viability, MTT",,IC50,1.08 µM
COc1cc(Nc2nccc(-c3cnn4nc(OC)ccc34)n2)cc(C(F)(F)F)c1,HEC-1-A,"cell growth or viability, ATP luminescence",,IC50,1 µM
C=CS(=O)(=O)Nc1ccc(Cn2cc(C[C@@]3(O)C[C@@H]4c5cc(OCc6cc(C)cc(C)c6)c(OCc6cc(C)cc(C)c6)cc5CCN4[C@@H](C)C3)nn2)cc1,ASPC1,"cell growth or viability, MTT",,IC50,0.823 µM
CC(C)C[C@H](NC(=O)[C@H](Cc1ccccc1)NC(=O)c1cnccn1)B(O)O,RERF-LC-MS,"cell growth or viability, ATP luminescence",,IC50,0.02 µM
